{
  "source": "paper PMC4180501",
  "about": "(Biochimica et biophysica acta, 2012)",
  "key": {"GK-WT": {"target": "T1, GK-WT (Homo sapiens, UniProt P35557)", "T1 sequence (P35557 1-465)": "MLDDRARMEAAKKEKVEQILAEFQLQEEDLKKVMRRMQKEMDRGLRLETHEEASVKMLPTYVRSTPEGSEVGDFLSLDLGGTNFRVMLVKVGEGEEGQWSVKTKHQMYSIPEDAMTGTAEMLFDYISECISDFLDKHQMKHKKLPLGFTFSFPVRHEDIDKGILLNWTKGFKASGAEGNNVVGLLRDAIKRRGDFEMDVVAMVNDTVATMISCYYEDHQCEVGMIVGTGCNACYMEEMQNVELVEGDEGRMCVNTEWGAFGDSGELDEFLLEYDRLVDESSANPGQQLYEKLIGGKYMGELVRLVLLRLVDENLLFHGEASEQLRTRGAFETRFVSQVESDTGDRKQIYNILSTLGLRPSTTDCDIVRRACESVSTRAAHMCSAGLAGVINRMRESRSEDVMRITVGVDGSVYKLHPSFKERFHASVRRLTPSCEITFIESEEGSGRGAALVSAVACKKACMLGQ", "assay": "D-glucose binding by tryptophan fluorescence titration", "conditions": "for ΔG of glucose binding / ΔH of glucose binding / ΔS of glucose binding: pure wild type GK, 25 °C, pH 7.3, Vant Hoff plot"}, "GK-W99 (W167F/W257F)": {"target": "T2, GK-W99 (W167F/W257F) (Homo sapiens, UniProt P35557, W167F/W257F)", "T2 sequence (P35557 1-465 W167F/W257F)": "T1 sequence (P35557 1-465) with W167F, W257F", "assay": "D-glucose binding by tryptophan fluorescence titration", "conditions": "W-99, no GKA"}, "GK-W167 (W99R/W257F) [1]": {"target": "T3, GK-W167 (W99R/W257F) (Homo sapiens, UniProt P35557, W257F/W99R)", "T3 sequence (P35557 1-465 W99R/W257F)": "T1 sequence (P35557 1-465) with W99R, W257F", "assay": "NADP+-coupled spectrophotometric kinetic assay", "format": "biochemical", "conditions": "W-167, no GKA", "in_short": "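Recombinant human β-cell glucokinase single-Trp variant, expressed in E. coli as a GST fusion and sequence-verified. Catalytic parameters came from an NADP+-coupled spectrophotometric assay run with or without 30% glycerol. Hill coefficient and glucose S0.5 were obtained by fitting v/Vmax = [glucose]^H/(K′+[glucose]^H), with […].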"}, "GK- W257 (W99R/W167F) [2]": {"target": "T4, GK- W257 (W99R/W167F) (Homo sapiens, UniProt P35557, W167F/W99R)", "T4 sequence (P35557 1-465 W99R/W167F)": "T1 sequence (P35557 1-465) with W99R, W167F", "assay": "NADP+-coupled spectrophotometric kinetic assay", "format": "biochemical", "conditions": "W-257, no GKA"}, "GK-W167 (W99R/W257F) [3]": {"target": "T3, GK-W167 (W99R/W257F)", "assay": "DSC thermal denaturation", "conditions": "W-167 in buffer, 300 mM D-glucose", "in_short": "(§1)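 Samples were degassed and scanned by DSC at 0.25 degree/min against a reference holding everything except protein. Tm and calorimetric ΔH were taken by integrating the Cp-vs-temperature thermogram; Cpm is the apparent heat capacity at the maximum.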"}, "GK- W257 (W99R/W167F) [4]": {"target": "T4, GK- W257 (W99R/W167F)", "assay": "DSC thermal denaturation", "conditions": "W-257 in buffer, 300 mM D-glucose", "in_short": "as §1"}},
  "note": "Changes are numbered by the printed parent chain.",
  "data": [
    {"smiles": "OC[C@H]1OC(O)[C@H](O)[C@@H](O)[C@@H]1O", "note": "(stereo partly drawn) [D-glucose]", "values": [
      {"measurement": "Kd", "setting": "GK-WT; D-glucose binding KD, GK-WT, no GKA, 20% glycerol", "result": 1.8, "unit": "mM"},
      {"measurement": "Kd", "setting": "GK-WT; D-glucose binding KD, GK-WT, no GKA, no glycerol", "result": 7.4, "unit": "mM"},
      {"measurement": "Kd", "setting": "GK-WT; glucose KD, 11 °C, absence of glycerol", "result": 13.7, "unit": "mM"},
      {"measurement": "Kd", "setting": "GK-WT; glucose KD, 45 °C, presence of glycerol", "result": 1.15, "unit": "mM"},
      {"measurement": "ΔG of glucose binding", "setting": "GK-WT; 20% glycerol", "result": -3.82, "unit": "kcal/mol"},
      {"measurement": "ΔH of glucose binding", "setting": "GK-WT; 20% glycerol", "result": "4.78 ± 0.72", "unit": "kcal/mol"},
      {"measurement": "ΔS of glucose binding", "setting": "GK-WT; 20% glycerol", "result": "120+/−9 J/mol*K"},
      {"measurement": "ΔG of glucose binding", "setting": "GK-WT; no glycerol", "result": -3.13, "unit": "kcal/mol"},
      {"measurement": "ΔH of glucose binding", "setting": "GK-WT; no glycerol", "result": "8.13 ± 0.48", "unit": "kcal/mol"},
      {"measurement": "ΔS of glucose binding", "setting": "GK-WT; no glycerol", "result": "157+/−4 J/mol*K"},
      {"measurement": "Kd", "setting": "GK-W99 (W167F/W257F); 20% glycerol", "result": 4.06, "unit": "mM"},
      {"measurement": "Kd", "setting": "GK-W99 (W167F/W257F); no glycerol", "result": 18.8, "unit": "mM"},
      {"measurement": "Glucose S0.5", "setting": "GK-W167 (W99R/W257F) [1]; 30% glycerol", "result": 0.82, "unit": "mM"},
      {"measurement": "kcat", "setting": "GK-W167 (W99R/W257F) [1]; 30% glycerol", "result": 26.2, "unit": "s⁻¹"},
      {"measurement": "nH (Hill coefficient towards glucose)", "setting": "GK-W167 (W99R/W257F) [1]; 30% glycerol", "result": 1.32},
      {"measurement": "Glucose S0.5", "setting": "GK-W167 (W99R/W257F) [1]; no glycerol", "result": 2.28, "unit": "mM"},
      {"measurement": "kcat", "setting": "GK-W167 (W99R/W257F) [1]; no glycerol", "result": 69.9, "unit": "s⁻¹"},
      {"measurement": "nH (Hill coefficient towards glucose)", "setting": "GK-W167 (W99R/W257F) [1]; no glycerol", "result": 1.53},
      {"measurement": "Glucose S0.5", "setting": "GK- W257 (W99R/W167F) [2]; 30% glycerol", "result": 4.70, "unit": "mM"},
      {"measurement": "kcat", "setting": "GK- W257 (W99R/W167F) [2]; 30% glycerol", "result": 6.37, "unit": "s⁻¹"},
      {"measurement": "nH (Hill coefficient towards glucose)", "setting": "GK- W257 (W99R/W167F) [2]; 30% glycerol", "result": 1.43},
      {"measurement": "Glucose S0.5", "setting": "GK- W257 (W99R/W167F) [2]; no glycerol", "result": 9.82, "unit": "mM"},
      {"measurement": "kcat", "setting": "GK- W257 (W99R/W167F) [2]; no glycerol", "result": 12.4, "unit": "s⁻¹"},
      {"measurement": "kcat/S0.5", "setting": "GK- W257 (W99R/W167F) [2]; no glycerol", "result": 1270, "unit": "M⁻¹ s⁻¹"},
      {"measurement": "nH (Hill coefficient towards glucose)", "setting": "GK- W257 (W99R/W167F) [2]; no glycerol", "result": 1.23},
      {"measurement": "Cp^m", "setting": "GK-W167 (W99R/W257F) [3]", "result": 90.4, "unit": "kJ/mol/°C"},
      {"measurement": "ΔH thermal denaturation", "setting": "GK-W167 (W99R/W257F) [3]", "result": 97.99, "unit": "kcal/mol"},
      {"measurement": "Tm", "setting": "GK-W167 (W99R/W257F) [3]; DSC", "result": 53.4, "unit": "°C"},
      {"measurement": "Cp^m", "setting": "GK- W257 (W99R/W167F) [4]", "result": 122.6, "unit": "kJ/mol/°C"},
      {"measurement": "ΔH thermal denaturation", "setting": "GK- W257 (W99R/W167F) [4]", "result": 158, "unit": "kcal/mol"},
      {"measurement": "Tm", "setting": "GK- W257 (W99R/W167F) [4]; DSC", "result": 51.2, "unit": "°C"}
    ]}
  ]
}
